Assay results from ChEMBL document CHEMBL2434899, “Peripherally selective diphenyl purine antagonist of the CB1 receptor” (J Med Chem, 2013).
One block for each molecule: values may come before it. Active and inactive are the calls of the source.

Assays:
Cannabinoid receptor 1 [1] = target: T1, Cannabinoid receptor 1 (Homo sapiens, UniProt P21554); test: Displacement of [3H]CP55940 from human CB1 receptor expressed in CHO-K1 cells; type: cell-based
Homo sapiens = species on record: Homo sapiens; test: Selectivity ratio of Ki for CB2 receptor (unknown origin) to Ki for human CB1 receptor
Cannabinoid receptor 1 [2] = target: T1, Cannabinoid receptor 1; test: Antagonist activity at human CB1 receptor expressed in CHO-K1 cells by intracellular Ca2+ mobilization assay in presence of CP55940; type: functional, cell-based
How it was run: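 CHO-K1 cells co-expressing human CB1 and Gαq16; intracellular calcium flux read with fluorescent dye on a 96-well plate reader. Rightward shift of the CP55940 concentration-response curve gives Ke = [ligand]/(DR−1), DR being the CP55940 EC50 ratio with versus without test agent. Averages of 3–6 measurements.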

Cannabinoid receptor 2 = Cannabinoid receptor 2 (Homo sapiens, UniProt P34972); test: Displacement of [3H]CP55940 from CB2 receptor (unknown origin) expressed in CHO-K1 cells; type: cell-based
Nucleic Acid [3] = test: Ratio of drug uptake from brain to plasma in Sprague-Dawley rat at 10 mg/kg, po after 24 hrs by LC-MS analysis; type: ADME, organism-based; set-up: dose 10 mg/kg, route oral
How it was run: (§1)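 Male Sprague Dawley rats, 9 weeks old, given 10 mg/kg orally by gavage in corn oil; 3 rats per time point. Un-perfused brain and plasma taken at 1, 2, 4, 8 and 24 h. Plasma, or brain homogenized in ethanol:water, was precipitated with acetonitrile, centrifuged 9000 g for 5 min and analysed by LC-MS/MS (MRM, C18 column).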

Mus musculus [4] = test: Antagonist activity at CB1 receptor in ICR mouse assessed as latency period at 10 mg/kg, po after 30 mins by warm water tail withdrawal assay; type: functional, organism-based; set-up: dose 10 mg/kg
How it was run: (§2)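 ICR mice had baseline tail-withdrawal latency measured in a 55 °C water bath, then received oral vehicle or 10 mg/kg by gavage, followed 30 min later by i.v. vehicle or 30 mg/kg Δ9-THC. Latency was retested 20 min post-injection with a 10 s cutoff, expressed as %MPE = [(test−control)/(10−control)]×100. 5–6 mice per group; factorial ANOVA with Tukey post hoc.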

Mus musculus [5] = test: Antagonist activity at CB1 receptor in ICR mouse assessed as catelepsy at 10 mg/kg, po after 30 mins; type: functional, organism-based; set-up: dose 10 mg/kg
How it was run: (§3)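 Adult ICR mice given vehicle or 10 mg/kg oral gavage, then vehicle or 30 mg/kg Δ9-THC i.v. by tail vein 30 min later. Rectal temperature was taken before injection and at 30 min after it, reported as change (°C). At 40 min, time motionless on an elevated ring over 5 min was recorded as % immobility. 5–6 mice per group; factorial ANOVA with Tukey post hoc.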

[6] = Plasma concentration in Sprague-Dawley rat at 10 mg/kg, po after 4 hrs by LC-MS analysis; type: ADME, organism-based; set-up: dose 10 mg/kg, route oral; how it was run: as §1
Nucleic Acid [7] = test: Ratio of drug uptake from brain to plasma in Sprague-Dawley rat at 10 mg/kg, po after 8 hrs by LC-MS analysis; type: ADME, organism-based; set-up: dose 10 mg/kg, route oral; how it was run: as §1
Mus musculus [8] = test: Reversal of delta9-THC-mediated suppression of hypothermia in ICR mouse assessed as rectal temperature at 10 mg/kg, po administered 30 mins prior to delta9-THC challenge measured after 30 mins relative to control; type: functional, organism-based; set-up: dose 10 mg/kg; how it was run: as §3
[9] = Plasma concentration in Sprague-Dawley rat at 10 mg/kg, po after 24 hrs by LC-MS analysis; type: ADME, organism-based; set-up: dose 10 mg/kg, route oral; how it was run: as §1
[10] = Plasma concentration in Sprague-Dawley rat at 10 mg/kg, po after 2 hrs by LC-MS analysis; type: ADME, organism-based; set-up: dose 10 mg/kg, route oral; how it was run: as §1
Mus musculus [11] = test: Reversal of delta9-THC-mediated suppression of catelepsy in ICR mouse at 10 mg/kg, po administered 30 mins prior to delta9-THC challenge measured after 40 mins; type: functional, organism-based; set-up: dose 10 mg/kg; how it was run: as §3
[12] = Drug uptake in brain of Sprague-Dawley rat at 10 mg/kg, po after 2 hrs by LC-MS analysis; type: ADME, organism-based; set-up: dose 10 mg/kg, route oral; details: read-out: Drug uptake; how it was run: as §1
[13] = Plasma concentration in Sprague-Dawley rat at 10 mg/kg, po after 8 hrs by LC-MS analysis; type: ADME, organism-based; set-up: dose 10 mg/kg, route oral; how it was run: as §1
[14] = Drug uptake in brain of Sprague-Dawley rat at 10 mg/kg, po after 8 hrs by LC-MS analysis; type: ADME, organism-based; set-up: dose 10 mg/kg, route oral; details: read-out: Drug uptake; how it was run: as §1
Mus musculus [15] = test: Antagonist activity at CB1 receptor in ICR mouse assessed as rectal temperature at 10 mg/kg, po after 30 mins relative to control; type: functional, organism-based; set-up: dose 10 mg/kg; how it was run: as §3
Mus musculus [16] = test: Reversal of delta9-THC-mediated suppression of antinociceptive activity in ICR mouse assessed as latency period at 10 mg/kg, po administered 30 mins prior to delta9-THC challenge measured after 20 mins by warm water tail withdrawal assay; type: functional, organism-based; set-up: dose 10 mg/kg; how it was run: as §2
[17] = Drug uptake in brain of Sprague-Dawley rat at 10 mg/kg, po after 1 hr by LC-MS analysis; type: ADME, organism-based; set-up: dose 10 mg/kg, route oral; details: read-out: Drug uptake; how it was run: as §1
[18] = Drug uptake in brain of Sprague-Dawley rat at 10 mg/kg, po after 4 hrs by LC-MS analysis; type: ADME, organism-based; set-up: dose 10 mg/kg, route oral; details: read-out: Drug uptake; how it was run: as §1
[19] = Drug uptake in brain of Sprague-Dawley rat at 10 mg/kg, po after 24 hrs by LC-MS analysis; type: ADME, organism-based; set-up: dose 10 mg/kg, route oral; details: read-out: Drug uptake; how it was run: as §1
Nucleic Acid [20] = test: Ratio of drug uptake from brain to plasma in Sprague-Dawley rat at 10 mg/kg, po after 2 hrs by LC-MS analysis; type: ADME, organism-based; set-up: dose 10 mg/kg, route oral; how it was run: as §1
Nucleic Acid [21] = test: Ratio of drug uptake from brain to plasma in Sprague-Dawley rat at 10 mg/kg, po after 1 hr by LC-MS analysis; type: ADME, organism-based; set-up: dose 10 mg/kg, route oral; how it was run: as §1
[22] = Plasma concentration in Sprague-Dawley rat at 10 mg/kg, po after 1 hr by LC-MS analysis; type: ADME, organism-based; set-up: dose 10 mg/kg, route oral; how it was run: as §1
Mus musculus [23] = test: Antagonist activity at CB1 receptor in ICR mouse assessed as suppression of spontaneous activity at 10 mg/kg, po after 30 mins; type: functional, organism-based; set-up: dose 10 mg/kg
How it was run: (§4)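 ICR mice were gavaged with vehicle or 10 mg/kg, then injected i.v. in the tail vein 30 min later with vehicle or 30 mg/kg Δ9-THC. After 5 min each mouse was placed in an activity chamber for 10 min; horizontal movement was counted as total infrared photobeam interruptions. 5–6 mice per group; factorial ANOVA with Tukey post hoc.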

Nucleic Acid [24] = test: Ratio of drug uptake from brain to plasma in Sprague-Dawley rat at 10 mg/kg, po after 4 hrs by LC-MS analysis; type: ADME, organism-based; set-up: dose 10 mg/kg, route oral; how it was run: as §1
Mus musculus [25] = test: Reversal of delta9-THC-mediated suppression of spontaneous activity in ICR mouse at 10 mg/kg, po administered 30 mins prior to delta9-THC challenge measured after 5 mins; type: functional, organism-based; set-up: dose 10 mg/kg; how it was run: as §4

T1 sequence (P21554 whole entry): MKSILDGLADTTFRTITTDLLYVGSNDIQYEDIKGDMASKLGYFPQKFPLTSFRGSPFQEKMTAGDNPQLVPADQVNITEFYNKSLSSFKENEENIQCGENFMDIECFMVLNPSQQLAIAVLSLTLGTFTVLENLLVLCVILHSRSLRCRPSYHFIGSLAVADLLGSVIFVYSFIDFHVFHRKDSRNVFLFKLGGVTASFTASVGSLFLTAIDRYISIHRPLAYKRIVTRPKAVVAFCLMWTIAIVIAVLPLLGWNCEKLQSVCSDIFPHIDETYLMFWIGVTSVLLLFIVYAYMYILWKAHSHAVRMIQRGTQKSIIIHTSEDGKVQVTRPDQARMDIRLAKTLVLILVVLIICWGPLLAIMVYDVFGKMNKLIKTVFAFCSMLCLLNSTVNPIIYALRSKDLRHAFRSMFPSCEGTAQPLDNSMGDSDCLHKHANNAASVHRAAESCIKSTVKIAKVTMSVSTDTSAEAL
Sequence of Cannabinoid receptor 2 (P34972 whole entry): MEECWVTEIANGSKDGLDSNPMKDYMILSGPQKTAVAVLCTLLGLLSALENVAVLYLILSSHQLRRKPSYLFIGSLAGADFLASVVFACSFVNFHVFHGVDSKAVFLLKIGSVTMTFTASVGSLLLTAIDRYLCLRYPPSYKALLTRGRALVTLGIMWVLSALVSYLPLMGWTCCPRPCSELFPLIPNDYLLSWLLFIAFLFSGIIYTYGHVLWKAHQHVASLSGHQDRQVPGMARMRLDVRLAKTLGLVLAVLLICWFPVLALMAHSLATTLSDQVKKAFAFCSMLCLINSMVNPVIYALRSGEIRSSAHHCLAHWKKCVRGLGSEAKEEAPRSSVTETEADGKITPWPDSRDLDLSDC

SMILES: O=C(NC1CCN(c2ncnc3c2nc(-c2ccccc2Cl)n3-c2ccc(Cl)cc2)CC1)Oc1ccccc1
- Ki (Cannabinoid receptor 1 [1]): 0.00255 µM
- Ki (Cannabinoid receptor 2): 10.6 µM

SMILES: O=C(CC1CCCCC1)NC1CCN(c2ncnc3c2nc(-c2ccccc2Cl)n3-c2ccc(Cl)cc2)CC1
- Ki (Cannabinoid receptor 1 [1]): 0.00193 µM
- Ke (Cannabinoid receptor 1 [2]): 2.1 nM
- Ki (Cannabinoid receptor 2): 2.36 µM

SMILES: O=C(CCN1CCCCC1)NC1CCN(c2ncnc3c2nc(-c2ccccc2Cl)n3-c2ccc(Cl)cc2)CC1
- Ke (Cannabinoid receptor 1 [2]): 789 nM

SMILES: CC(C)CCC(=O)NC1CCN(c2ncnc3c2nc(-c2ccccc2Cl)n3-c2ccc(Cl)cc2)CC1
- Ki (Cannabinoid receptor 1 [1]): 0.00267 µM
- Ratio Ki (Homo sapiens): 81
- Ke (Cannabinoid receptor 1 [2]): 7.4 nM
- Ki (Cannabinoid receptor 2): 0.215 µM

SMILES: O=C(NC1CCN(c2ncnc3c2nc(-c2ccccc2Cl)n3-c2ccc(Cl)cc2)CC1)C1CCCC1
- Ki (Cannabinoid receptor 1 [1]): 0.00154 µM
- Ratio Ki (Homo sapiens): 39
- Ke (Cannabinoid receptor 1 [2]): 0.89 nM
- Ki (Cannabinoid receptor 2): 0.0602 µM

SMILES: O=C(CC1CCCC1)NC1CCN(c2ncnc3c2nc(-c2ccccc2Cl)n3-c2ccc(Cl)cc2)CC1
- Ki (Cannabinoid receptor 1 [1]): 0.00202 µM
- Ratio Ki (Homo sapiens): 282
- Ke (Cannabinoid receptor 1 [2]): 2.9 nM
- Ki (Cannabinoid receptor 2): 0.569 µM

SMILES: O=C(NC1CCN(c2ncnc3c2nc(-c2ccccc2Cl)n3-c2ccc(Cl)cc2)CC1)C1CCCCC1
- Ki (Cannabinoid receptor 1 [1]): 0.00335 µM
- Ratio Ki (Homo sapiens): 249
- Ke (Cannabinoid receptor 1 [2]): 3.3 nM
- Ki (Cannabinoid receptor 2): 0.835 µM

Now from value to molecule, other results behind:

- Ki (Cannabinoid receptor 1 [1]): 0.00357 µM
- Ratio Ki (Homo sapiens): 119
- Ke (Cannabinoid receptor 1 [2]): 2.3 nM
- Ki (Cannabinoid receptor 2): 0.426 µM
SMILES: CCOC(=O)NC1CCN(c2ncnc3c2nc(-c2ccccc2Cl)n3-c2ccc(Cl)cc2)CC1

- Ki (Cannabinoid receptor 1 [1]): 0.0061 µM
- Ratio Ki (Homo sapiens): 738
- Ke (Cannabinoid receptor 1 [2]): 1.05 nM
- Ki (Cannabinoid receptor 2): 4.5 µM
SMILES: O=S(=O)(NC1CCN(c2ncnc3c2nc(-c2ccccc2Cl)n3-c2ccc(Cl)cc2)CC1)C(F)(F)F

- Ke (Cannabinoid receptor 1 [2]): 2770 nM
SMILES: NS(=O)(=O)NC1CCN(c2ncnc3c2nc(-c2ccccc2Cl)n3-c2ccc(Cl)cc2)CC1

- Ki (Cannabinoid receptor 1 [1]): 0.00401 µM
- Ratio Ki (Homo sapiens): 22
- Ke (Cannabinoid receptor 1 [2]): 5.4 nM
- Ki (Cannabinoid receptor 2): 0.0895 µM
SMILES: CC(C)CC(=O)NC1CCN(c2ncnc3c2nc(-c2ccccc2Cl)n3-c2ccc(Cl)cc2)CC1

- BPR (Nucleic Acid [3]): 0.01
- concentration at 4 h [6]: 1.56 µg/mL
- BPR (Nucleic Acid [7]): 0.03
- concentration at 24 h [9]: 0.438 µg/mL
- concentration at 2 h [10]: 1.75 µg/mL
- concentration at 2 h [12]: 0.0715 µg/mL
- concentration at 8 h [13]: 1.97 µg/mL
- concentration at 8 h [14]: 0.0625 µg/mL
- Ki (Cannabinoid receptor 1 [1]): 0.0195 µM
- Ratio Ki (Homo sapiens): 54
- concentration at 1 h [17]: 0.0243 µg/mL
- Ke (Cannabinoid receptor 1 [2]): 4.9 nM
- concentration at 4 h [18]: 0.103 µg/mL
- concentration at 24 h [19]: 0.00535 µg/mL
- Ki (Cannabinoid receptor 2): 1.05 µM
- BPR (Nucleic Acid [20]): 0.04
- BPR (Nucleic Acid [21]): 0.03
- concentration at 1 h [22]: 0.73 µg/mL
- BPR (Nucleic Acid [24]): 0.07
SMILES: CCCCC(=O)NC1CCN(c2ncnc3c2nc(-c2ccccc2Cl)n3-c2ccc(Cl)cc2)CC1
- Activity (Mus musculus [4]): inactive
- Activity (Mus musculus [5]): inactive
- Activity (Mus musculus [8]): inactive
- Activity (Mus musculus [11]): inactive
- Activity (Mus musculus [15]): inactive
- Activity (Mus musculus [16]): inactive
- Activity (Mus musculus [23]): inactive
- Activity (Mus musculus [25]): inactive

- Ke (Cannabinoid receptor 1 [2]): 17 nM
SMILES: COC(=O)NC1CCN(c2ncnc3c2nc(-c2ccccc2Cl)n3-c2ccc(Cl)cc2)CC1

- Ke (Cannabinoid receptor 1 [2]): 140 nM
SMILES: CN(C)CC(=O)NC1CCN(c2ncnc3c2nc(-c2ccccc2Cl)n3-c2ccc(Cl)cc2)CC1
